Laboratory results as given in ChEMBL document CHEMBL3769376, “Discovery of I-BRD9, a Selective Cell Active Chemical Probe for Bromodomain Containing Protein 9 Inhibition” (J Med Chem, 2016).
In brackets after ≈: the same amount, converted by molar mass. Activity calls are given as the source filed them. No cut-off for these calls is given here.

Key:
[1] = target: Bromodomain-containing protein 3 (Homo sapiens, UniProt Q15059); assay: Inhibition of BRD3 in human HUT78 cells incubated for 45 mins by chemoproteomic competition binding assay; format: cell-based
Outline: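 Nuclear and tight-chromatin extracts were prepared from HuT78 cells grown in spinner flasks. Compound was spiked into the mixed extracts at a range of doses and incubated for 45 min at 4 °C. Extracts were then incubated with sepharose beads derivatised with 2.0 mM of an amine-bearing bromodomain ligand. Beads were washed with 0.2% NP-40 lysis buffer and eluted in SDS/DTT. BRD3 was read out by Western blot.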

[2] = target: Potassium voltage-gated channel subfamily A member 5 (Homo sapiens) (UniProt P22460); assay: Inhibition of human Kv1.5 channel at <5 uM by electrophysiology
Chain of Potassium voltage-gated channel subfamily A member 5 (Homo sapiens) (P22460 whole entry): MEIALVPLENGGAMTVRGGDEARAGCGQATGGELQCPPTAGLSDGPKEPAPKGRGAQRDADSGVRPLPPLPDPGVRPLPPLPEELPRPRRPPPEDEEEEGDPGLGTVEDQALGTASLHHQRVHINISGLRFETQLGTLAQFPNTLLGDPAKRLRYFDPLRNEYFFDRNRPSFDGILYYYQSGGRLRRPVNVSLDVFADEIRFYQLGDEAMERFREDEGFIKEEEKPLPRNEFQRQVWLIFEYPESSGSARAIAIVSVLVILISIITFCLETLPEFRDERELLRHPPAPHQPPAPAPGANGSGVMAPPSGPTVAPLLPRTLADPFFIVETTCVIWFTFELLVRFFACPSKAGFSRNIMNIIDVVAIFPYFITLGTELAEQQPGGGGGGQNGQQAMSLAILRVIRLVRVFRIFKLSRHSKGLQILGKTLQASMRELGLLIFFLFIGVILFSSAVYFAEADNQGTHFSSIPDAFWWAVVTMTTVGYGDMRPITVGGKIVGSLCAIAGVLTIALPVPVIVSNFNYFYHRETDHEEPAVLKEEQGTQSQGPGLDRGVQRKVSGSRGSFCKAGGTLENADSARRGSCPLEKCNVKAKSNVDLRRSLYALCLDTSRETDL

[3] = target: Voltage-gated inwardly rectifying potassium channel KCNH2 (Homo sapiens, UniProt Q12809); assay: Inhibition of human ERG channel at <5 uM by electrophysiology
[4] = Aqueous solubility of the compound in PBS at pH 7.4 by chemiluminescent nitrogen detection method; format: physicochemical
Outline: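 A 10 mM DMSO stock was precipitated into pH7.4 phosphate buffered saline at 5% DMSO. Dissolved compound was quantified by chemiluminescent nitrogen detection.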

[5] = target: Glutamate receptor ionotropic, NMDA 2B (Homo sapiens) (UniProt Q13224); assay: Antagonist activity at human NMDA 2B receptor assessed as change in intracellular calcium level at <5 uM by fluorescence assay; format: cell-based
[6] = species: Homo sapiens; assay: Agonist activity at human GABA-A receptor at <5 uM by electrophysiology
[7] = species: Homo sapiens; assay: Antagonist activity at human GABA-A receptor at <5 uM by electrophysiology
[8] = species: Homo sapiens; assay: Positive modulator activity at human GABA-A receptor at <5 uM by electrophysiology
[9] = target: Alpha-1B adrenergic receptor (Homo sapiens) (UniProt P35368); assay: Antagonist activity at human Alpha 1b adrenergic receptor assessed as change in intracellular calcium level at <5 uM by fluorescence assay; format: functional, cell-based
Chain of Alpha-1B adrenergic receptor (Homo sapiens) (P35368 whole entry): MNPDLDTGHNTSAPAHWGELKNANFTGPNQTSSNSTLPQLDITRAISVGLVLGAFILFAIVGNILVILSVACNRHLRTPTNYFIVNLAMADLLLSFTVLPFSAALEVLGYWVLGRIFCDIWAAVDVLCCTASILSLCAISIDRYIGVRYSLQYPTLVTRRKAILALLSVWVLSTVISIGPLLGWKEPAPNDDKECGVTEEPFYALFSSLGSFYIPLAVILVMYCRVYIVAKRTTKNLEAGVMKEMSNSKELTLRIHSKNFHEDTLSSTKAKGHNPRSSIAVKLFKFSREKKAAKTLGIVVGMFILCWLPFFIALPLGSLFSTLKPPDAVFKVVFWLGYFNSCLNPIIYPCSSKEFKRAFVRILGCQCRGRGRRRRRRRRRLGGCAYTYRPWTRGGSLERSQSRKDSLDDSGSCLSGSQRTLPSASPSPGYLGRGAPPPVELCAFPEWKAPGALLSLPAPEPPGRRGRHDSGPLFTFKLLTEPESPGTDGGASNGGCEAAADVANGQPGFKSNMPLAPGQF

[10] = target: Beta-2 adrenergic receptor (Homo sapiens) (UniProt P07550); assay: Agonist activity at human beta-2 adrenergic receptor at <5 uM by TR-FRET assay
Chain of Beta-2 adrenergic receptor (Homo sapiens) (P07550 whole entry, looked up): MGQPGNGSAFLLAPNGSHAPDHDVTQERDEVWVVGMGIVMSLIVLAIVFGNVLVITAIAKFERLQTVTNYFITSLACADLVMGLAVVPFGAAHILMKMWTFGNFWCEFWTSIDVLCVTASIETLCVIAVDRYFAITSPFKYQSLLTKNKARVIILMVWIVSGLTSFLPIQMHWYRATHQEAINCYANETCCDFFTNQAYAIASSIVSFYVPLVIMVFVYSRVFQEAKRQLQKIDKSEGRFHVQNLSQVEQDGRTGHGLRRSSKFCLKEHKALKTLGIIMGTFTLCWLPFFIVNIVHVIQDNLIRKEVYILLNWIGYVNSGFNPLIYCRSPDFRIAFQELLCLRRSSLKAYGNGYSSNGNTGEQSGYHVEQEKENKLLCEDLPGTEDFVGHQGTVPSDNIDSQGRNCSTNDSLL

[11] = target: Beta-2 adrenergic receptor (Homo sapiens) (UniProt P07550); assay: Antagonist activity at human beta-2 adrenergic receptor at <5 uM by TR-FRET assay
[12] = target: D(1A) dopamine receptor (Homo sapiens) (UniProt P21728); assay: Antagonist activity at human D1 dopamine receptor at <5 uM by TR-FRET assay
[13] = target: D(2) dopamine receptor (Homo sapiens) (UniProt P14416); assay: Antagonist activity at human D2 dopamine receptor at <5 uM by scintillation proximity assay
[14] = target: Histamine H1 receptor (Homo sapiens) (UniProt P35367); assay: Antagonist activity at human histamine H1 receptor assessed as change in intracellular calcium level at <5 uM by fluorescence assay; format: functional, cell-based
[15] = target: Muscarinic acetylcholine receptor M2 (Homo sapiens) (UniProt P08172); assay: Agonist activity at human muscarinic 2 receptor assessed as change in intracellular calcium level at <5 uM by fluorescence assay; format: functional, cell-based
Chain of Muscarinic acetylcholine receptor M2 (Homo sapiens) (P08172 whole entry): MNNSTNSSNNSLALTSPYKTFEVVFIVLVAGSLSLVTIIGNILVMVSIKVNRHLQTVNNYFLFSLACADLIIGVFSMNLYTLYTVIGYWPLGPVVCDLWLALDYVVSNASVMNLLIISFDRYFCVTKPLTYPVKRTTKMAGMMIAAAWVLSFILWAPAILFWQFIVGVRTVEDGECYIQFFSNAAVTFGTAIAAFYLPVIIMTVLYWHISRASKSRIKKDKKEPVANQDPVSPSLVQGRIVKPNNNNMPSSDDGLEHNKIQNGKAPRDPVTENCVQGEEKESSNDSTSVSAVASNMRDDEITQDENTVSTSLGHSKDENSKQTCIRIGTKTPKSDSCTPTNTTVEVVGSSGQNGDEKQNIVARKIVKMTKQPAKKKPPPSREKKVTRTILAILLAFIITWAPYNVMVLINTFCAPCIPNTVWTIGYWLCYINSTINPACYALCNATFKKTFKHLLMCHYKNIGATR

[16] = target: Muscarinic acetylcholine receptor M2 (Homo sapiens) (UniProt P08172); assay: Antagonist activity at human muscarinic 2 receptor assessed as change in intracellular calcium level at <5 uM by fluorescence assay; format: functional, cell-based
[17] = target: Mu-type opioid receptor (Homo sapiens) (UniProt P35372); assay: Agonist activity at human mu opiod receptor at <5 uM by scintillation proximity assay
[18] = target: Vasopressin V1a receptor (Homo sapiens) (UniProt P37288); assay: Antagonist activity at human vasopressin V1a receptor assessed as change in intracellular calcium level at <5 uM by fluorescence assay; format: functional, cell-based
[19] = target: 5-hydroxytryptamine receptor 2C (Homo sapiens) (UniProt P28335); assay: Agonist activity at human 5HT2C receptor assessed as change in intracellular calcium level at <5 uM by fluorescence assay; format: functional, cell-based
Chain of 5-hydroxytryptamine receptor 2C (Homo sapiens) (P28335 whole entry): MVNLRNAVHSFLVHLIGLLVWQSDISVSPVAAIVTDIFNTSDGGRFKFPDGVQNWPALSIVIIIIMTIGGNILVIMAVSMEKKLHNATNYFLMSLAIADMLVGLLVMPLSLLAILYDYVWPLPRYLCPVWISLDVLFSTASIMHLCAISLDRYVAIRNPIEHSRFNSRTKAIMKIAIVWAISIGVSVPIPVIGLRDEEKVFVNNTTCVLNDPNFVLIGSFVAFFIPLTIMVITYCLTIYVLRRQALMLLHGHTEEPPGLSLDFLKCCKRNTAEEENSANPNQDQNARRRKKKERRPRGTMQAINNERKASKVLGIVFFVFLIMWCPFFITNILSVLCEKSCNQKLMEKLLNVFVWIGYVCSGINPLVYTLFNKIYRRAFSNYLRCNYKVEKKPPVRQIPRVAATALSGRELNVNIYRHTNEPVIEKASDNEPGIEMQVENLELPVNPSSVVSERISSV

[20] = target: 5-hydroxytryptamine receptor 2C (Homo sapiens) (UniProt P28335); assay: Antagonist activity at human 5HT2C receptor assessed as change in intracellular calcium level at <5 uM by fluorescence assay; format: functional, cell-based
[21] = target: 5-hydroxytryptamine receptor 3A (Homo sapiens) (UniProt P46098); assay: Agonist activity at human 5HT3 receptor assessed as change in intracellular calcium level at <5 uM by fluorescence assay; format: cell-based
Chain of 5-hydroxytryptamine receptor 3A (Homo sapiens) (P46098 whole entry): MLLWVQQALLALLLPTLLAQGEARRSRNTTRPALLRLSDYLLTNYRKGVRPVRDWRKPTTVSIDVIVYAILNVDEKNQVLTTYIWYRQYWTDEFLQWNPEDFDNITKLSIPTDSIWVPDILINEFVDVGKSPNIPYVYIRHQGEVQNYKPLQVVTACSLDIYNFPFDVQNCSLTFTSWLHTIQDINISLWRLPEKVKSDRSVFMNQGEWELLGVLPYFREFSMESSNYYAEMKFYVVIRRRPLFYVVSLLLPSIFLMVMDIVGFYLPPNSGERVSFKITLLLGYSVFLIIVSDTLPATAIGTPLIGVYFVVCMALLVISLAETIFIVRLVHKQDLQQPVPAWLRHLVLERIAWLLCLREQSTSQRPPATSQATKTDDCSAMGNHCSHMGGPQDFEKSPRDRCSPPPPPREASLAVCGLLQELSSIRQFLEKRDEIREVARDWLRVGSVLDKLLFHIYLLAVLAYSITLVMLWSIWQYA

[22] = target: Kappa-type opioid receptor (Homo sapiens) (UniProt P41145); assay: Agonist activity at human kappa opiod receptor at <5 uM by scintillation proximity assay
[23] = target: Substance-P receptor (Homo sapiens) (UniProt P25103); assay: Antagonist activity at human NK1 receptor assessed as change in intracellular calcium level at <5 uM by fluorescence assay; format: functional, cell-based
[24] = target: Amine oxidase [flavin-containing] A (Homo sapiens, UniProt P21397); assay: Inhibition of human MAO-A at <5 uM by FLINT assay
Chain of Amine oxidase [flavin-containing] A (P21397 whole entry): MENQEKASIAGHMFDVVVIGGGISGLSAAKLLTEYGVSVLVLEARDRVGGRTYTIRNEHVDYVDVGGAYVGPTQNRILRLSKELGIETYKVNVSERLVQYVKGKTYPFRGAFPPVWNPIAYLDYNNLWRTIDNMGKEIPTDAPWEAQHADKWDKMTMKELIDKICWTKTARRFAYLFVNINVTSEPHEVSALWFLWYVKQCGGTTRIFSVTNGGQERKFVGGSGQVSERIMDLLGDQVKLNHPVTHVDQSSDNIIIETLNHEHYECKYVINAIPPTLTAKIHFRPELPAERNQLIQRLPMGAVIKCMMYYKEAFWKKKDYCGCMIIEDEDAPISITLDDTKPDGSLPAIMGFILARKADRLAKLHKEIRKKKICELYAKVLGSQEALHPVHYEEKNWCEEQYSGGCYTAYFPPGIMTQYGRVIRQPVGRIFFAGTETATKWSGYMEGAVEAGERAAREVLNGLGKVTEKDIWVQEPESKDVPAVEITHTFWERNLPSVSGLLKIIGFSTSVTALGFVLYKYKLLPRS

[25] = target: 3',5'-cyclic-AMP phosphodiesterase 4B (Homo sapiens) (UniProt Q07343); assay: Inhibition of human PDE4B at <5 uM by luminescence assay
Chain of 3',5'-cyclic-AMP phosphodiesterase 4B (Homo sapiens) (Q07343 whole entry): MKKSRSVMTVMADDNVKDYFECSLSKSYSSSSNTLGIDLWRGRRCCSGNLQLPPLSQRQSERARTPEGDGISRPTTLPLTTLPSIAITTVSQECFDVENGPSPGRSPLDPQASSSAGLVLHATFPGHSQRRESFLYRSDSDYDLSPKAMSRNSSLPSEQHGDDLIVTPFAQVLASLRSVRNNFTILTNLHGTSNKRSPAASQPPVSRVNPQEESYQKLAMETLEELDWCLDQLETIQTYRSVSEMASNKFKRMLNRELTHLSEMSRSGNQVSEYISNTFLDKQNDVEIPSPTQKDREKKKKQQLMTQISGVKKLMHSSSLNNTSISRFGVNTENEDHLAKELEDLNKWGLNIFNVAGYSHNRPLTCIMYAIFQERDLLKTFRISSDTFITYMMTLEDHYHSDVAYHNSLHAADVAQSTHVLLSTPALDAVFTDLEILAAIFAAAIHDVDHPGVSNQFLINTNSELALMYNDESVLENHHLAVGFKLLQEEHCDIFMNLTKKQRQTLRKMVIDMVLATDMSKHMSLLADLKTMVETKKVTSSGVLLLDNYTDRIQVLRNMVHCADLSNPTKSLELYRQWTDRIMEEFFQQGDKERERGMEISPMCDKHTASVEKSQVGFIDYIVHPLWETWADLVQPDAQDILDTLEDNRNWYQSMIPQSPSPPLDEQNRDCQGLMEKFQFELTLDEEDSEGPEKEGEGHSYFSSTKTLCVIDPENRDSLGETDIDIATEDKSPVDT

[26] = target: Prostaglandin G/H synthase 2 (Homo sapiens) (UniProt P35354); assay: Inhibition of human COX2 at <5 uM by FLINT assay
[27] = target: Aurora kinase B (Homo sapiens) (UniProt Q96GD4); assay: Inhibition of human aurora B at <5 uM by IMAP assay
[28] = target: Phosphatidylinositol 4,5-bisphosphate 3-kinase catalytic subunit gamma isoform (Homo sapiens) (UniProt P48736); assay: Inhibition of human PI3Kgamma at <5 uM by TR-FRET assay
[29] = target: Tyrosine-protein kinase Lck (Homo sapiens) (UniProt P06239); assay: Inhibition of human LCK at <5 uM by IMAP assay
Chain of Tyrosine-protein kinase Lck (Homo sapiens) (P06239 2-509 limits assumed): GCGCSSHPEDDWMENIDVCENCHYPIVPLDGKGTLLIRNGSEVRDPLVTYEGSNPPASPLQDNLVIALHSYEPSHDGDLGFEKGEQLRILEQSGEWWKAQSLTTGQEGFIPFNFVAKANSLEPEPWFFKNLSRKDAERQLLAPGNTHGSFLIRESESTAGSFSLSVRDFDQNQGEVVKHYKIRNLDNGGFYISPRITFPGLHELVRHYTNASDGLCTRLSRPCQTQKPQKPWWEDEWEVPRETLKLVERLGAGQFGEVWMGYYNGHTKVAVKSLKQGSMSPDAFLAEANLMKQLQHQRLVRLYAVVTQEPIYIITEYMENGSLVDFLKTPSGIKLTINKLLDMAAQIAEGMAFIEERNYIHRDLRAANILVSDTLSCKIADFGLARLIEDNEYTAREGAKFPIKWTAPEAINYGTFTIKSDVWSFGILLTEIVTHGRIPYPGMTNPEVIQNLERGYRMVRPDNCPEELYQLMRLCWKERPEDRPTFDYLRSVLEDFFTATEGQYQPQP

[30] = target: T1, Bromodomain-containing protein 9 (Homo sapiens) (UniProt Q9H8M2); settings: Kasumi 1, 10 uM
T1 sequence (whole entry): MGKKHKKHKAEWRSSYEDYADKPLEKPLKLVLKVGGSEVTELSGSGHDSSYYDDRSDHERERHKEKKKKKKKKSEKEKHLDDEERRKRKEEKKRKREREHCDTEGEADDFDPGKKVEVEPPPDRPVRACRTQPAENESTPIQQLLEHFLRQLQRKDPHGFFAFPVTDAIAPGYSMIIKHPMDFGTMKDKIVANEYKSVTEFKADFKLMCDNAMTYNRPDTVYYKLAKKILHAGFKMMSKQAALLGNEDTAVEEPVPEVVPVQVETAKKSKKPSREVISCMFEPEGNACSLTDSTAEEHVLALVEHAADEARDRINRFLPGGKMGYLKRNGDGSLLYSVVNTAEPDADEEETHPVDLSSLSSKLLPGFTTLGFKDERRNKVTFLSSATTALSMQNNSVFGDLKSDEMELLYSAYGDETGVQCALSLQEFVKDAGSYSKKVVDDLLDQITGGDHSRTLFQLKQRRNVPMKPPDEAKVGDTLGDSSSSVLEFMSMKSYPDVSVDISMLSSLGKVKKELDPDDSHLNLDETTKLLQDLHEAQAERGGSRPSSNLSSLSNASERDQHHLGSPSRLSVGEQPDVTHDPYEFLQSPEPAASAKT

[31] = target: T1, Bromodomain-containing protein 9 (Homo sapiens); settings: Kasumi 1, 10 uM; remark: listed apart in the source

For `CCn1cc(-c2cccc(C(F)(F)F)c2)c2sc(C(=N)NC3CCS(=O)(=O)CC3)cc2c1=O`, the IC50 [1] was greater than 50.1 µM, the inhibition [2] was “inactive” and the “inhibition (INH)” value [3] was “Not Active”. The solubility [4] was 359 µM (≈ 179 µg/mL), the inhibition [5] was “inactive” and the Activity [6] was “inactive”. The inhibition [7] was “inactive”, the Activity [8] was “inactive” and the inhibition [9] was “inactive”. The Activity [10] was “inactive”, the inhibition [11] was “inactive” and the inhibition [12] was “inactive”. For the same molecule, the inhibition [13] was “inactive”, the inhibition [14] was “inactive” and the Activity [15] was “inactive”. For the same molecule, the inhibition [16] was “inactive”, the Activity [17] was “inactive” and the inhibition [18] was “inactive”. For the same molecule, the Activity [19] was “inactive”, the inhibition [20] was “inactive” and the Activity [21] was “inactive”. For the same molecule, the Activity [22] was “inactive”, the inhibition [23] was “inactive” and the “inhibition (INH)” value [24] was “Not Active”. For the same molecule, the inhibition [25] was “inactive”, the inhibition [26] was “inactive” and the inhibition [27] was “inactive”. The inhibition [28] was “inactive”, the inhibition [29] was “inactive” and the inhibition [30] was “Active”. The inhibition [31] was “Active”.
